In ChEMBL document CHEMBL1126198, “A new class of high affinity ligands for the neurokinin A NK2 receptor: psi (CH2NR) reduced peptide bond analogues of neurokinin A4-10” (J Med Chem, 1992):
Starred links: 1 amine or outer side, 2 acyl side, 3 side chain; linkers in the order of their positions; H or OH if unused. Non-standard residues stand in square brackets, D forms with d. Residues, ends and D or L forms follow the SMILES beside them. *: point of attachment. X3 = N[C@@H](CC(=O)O)C(=O)N[C@@H](CO)CN([C@@H](Cc1ccccc1)C(=O)[*:2])[*:1]; Leuψ(CH2NH)PheNH2 = CC(C)C[C@@H](CN[C@@H](Cc1ccccc1)C(N)=O)N*; X9 = CC(C)CC(=O)N(C[C@H](CC(C)C)N*)[C@@H](CC(C)C)C(N)=O; X7 = CCCN(C[C@H](CC(C)C)N*)[C@@H](Cc1ccccc1)C(N)=O; X4 = CC(C)C[C@H](NC(=O)[C@H](CC(C)C)NCCN*)C(N)=O; X2 = CCN(C[C@H](CC(C)C)N*)[C@@H](CC(C)C)C(N)=O; X8 = CC(C)C[C@@H](CN(C)[C@@H](CC(C)C)C(N)=O)N*; X6 = CC(C)C[C@H](NC[C@H](Cc1ccccc1)N*)C(N)=O; X1 = CC(C)C[C@@H](CN[C@@H](CC(C)C)C(N)=O)N*; X5 = O=C(O)CCCN([C@@H](CO)C(=O)[*:2])[*:1]; βAla = NCCC(=O)O

Legend:
[1] = target: T1, Substance-K receptor (Mesocricetus auratus, UniProt P51144); assay: Competitive inhibition of [125I]NKA binding to hamster urinary bladder Tachykinin receptor 2; format: single protein
T1 sequence (P51144 whole entry): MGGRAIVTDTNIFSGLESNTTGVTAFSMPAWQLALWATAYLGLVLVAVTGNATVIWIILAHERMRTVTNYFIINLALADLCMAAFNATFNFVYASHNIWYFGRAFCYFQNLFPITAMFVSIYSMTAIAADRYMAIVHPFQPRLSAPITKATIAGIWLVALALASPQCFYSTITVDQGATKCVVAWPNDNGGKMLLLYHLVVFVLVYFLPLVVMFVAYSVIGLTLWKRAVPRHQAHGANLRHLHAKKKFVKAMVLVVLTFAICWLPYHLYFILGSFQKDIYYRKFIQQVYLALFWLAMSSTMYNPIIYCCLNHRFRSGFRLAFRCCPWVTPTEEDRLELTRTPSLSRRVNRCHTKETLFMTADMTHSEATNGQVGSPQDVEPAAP

[2] = system: Cricetinae gen. sp.; assay: Compound was evaluated for the competitive antagonism of NKA-stimulated PI (phosphatidylinositol) turnover in hamster urinary bladder tissue using [3H]inositol as radioligand; format: functional; settings: read-out: pA2 (converted)
Summary of the method: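 Chopped hamster bladder labeled 1 h at 37 °C with [3H]myo-inositol. Assay run at room temperature in Krebs-HEPES (20 mM). Total inositol phosphates isolated on ion-exchange columns eluted sequentially, starting with water. PI turnover ratio = inositol phosphates cpm / organic extraction phase cpm. Basal level taken without NKA; maximum stimulation with 1 μM NKA. Mean ± SEM of separate experiments.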

Structure (SMILES)	IC50 [1] [nM]	Kb [2] [nM]
CSCC[C@H](NC(=O)[C@H](CC(C)C)NC(=O)CNC(=O)[C@@H](NC(=O)[C@H](Cc1ccccc1)NC(=O)[C@H](CO)NC(=O)[C@@H](N)CC(=O)O)C(C)C)C(N)=O	6	–
CC(C)C[C@H](NC(=O)[C@H](CC(C)C)NC(=O)CNC(=O)[C@@H](NC[C@H](Cc1ccccc1)NC(=O)[C@H](CO)NC(=O)[C@@H](N)CC(=O)O)C(C)C)C(N)=O	> 10000	–
CC(C)C[C@H](NC(=O)[C@H](CC(C)C)NC(=O)CNC[C@@H](NC(=O)[C@H](Cc1ccccc1)NC(=O)[C@H](CO)NC(=O)[C@@H](N)CC(=O)O)C(C)C)C(N)=O	5660	–
CC(C)C[C@H](NC(=O)[C@H](CC(C)C)NC(=O)CNC(=O)[C@@H](NC(=O)[C@H](Cc1ccccc1)NC(=O)[C@H](CO)NC(=O)[C@@H](N)CC(=O)O)C(C)C)C(N)=O	136	–
CC(C)C[C@H](NC(=O)[C@H](CC(C)C)NCCNC(=O)[C@@H](NC(=O)[C@H](Cc1ccccc1)NC(=O)[C@H](CO)NC(=O)[C@@H](N)CC(=O)O)C(C)C)C(N)=O (H-DSFV-X4)	> 10000	–
CC(C)C[C@@H](CN[C@@H](CC(C)C)C(N)=O)NC(=O)CNC(=O)[C@@H](NC(=O)[C@H](Cc1ccccc1)NC(=O)[C@H](CO)NC(=O)[C@@H](N)CC(=O)O)C(C)C (H-DSFVG-X1)	115	200
CCN(C[C@H](CC(C)C)NC(=O)CNC(=O)[C@@H](NC(=O)[C@H](Cc1ccccc1)NC(=O)[C@H](CO)NC(=O)[C@@H](N)CC(=O)O)C(C)C)[C@@H](CC(C)C)C(N)=O (H-DSFVG-X2)	277	–
CC(C)C[C@H](NC[C@H](Cc1ccccc1)NC(=O)CNC(=O)[C@@H](NC(=O)[C@H](Cc1ccccc1)NC(=O)[C@H](CO)NC(=O)[C@@H](N)CC(=O)O)C(C)C)C(N)=O (H-DSFVG-X6)	> 10000	–
CC(C)C[C@@H](CN(C)[C@@H](CC(C)C)C(N)=O)NC(=O)CNC(=O)[C@@H](NC(=O)[C@H](Cc1ccccc1)NC(=O)[C@H](CO)NC(=O)[C@@H](N)CC(=O)O)C(C)C (H-DSFVG-X8)	193	–
CC(C)CC(=O)N(C[C@H](CC(C)C)NC(=O)CNC(=O)[C@@H](NC(=O)[C@H](Cc1ccccc1)NC(=O)[C@H](CO)NC(=O)[C@@H](N)CC(=O)O)C(C)C)[C@@H](CC(C)C)C(N)=O (H-DSFVG-X9)	162	–
CC(C)C[C@@H](CN[C@@H](Cc1ccccc1)C(N)=O)NC(=O)CNC(=O)[C@@H](NC(=O)[C@H](Cc1ccccc1)NC(=O)[C@H](CO)NC(=O)[C@@H](N)CC(=O)O)C(C)C (H-DSFVG-{Leuψ(CH2NH)PheNH2})	9	–
CC(C)C[C@@H](CN[C@@H](CC(C)C)C(N)=O)NC(=O)CCNC(=O)[C@@H](NC(=O)[C@H](Cc1ccccc1)NC(=O)[C@H](CO)NC(=O)[C@@H](N)CC(=O)O)C(C)C (H-DSFV[βAla]-X1)	108	–
CCCN(C[C@H](CC(C)C)NC(=O)CCNC(=O)[C@@H](NC(=O)[C@H](Cc1ccccc1)NC(=O)[C@H](CO)NC(=O)[C@@H](N)CC(=O)O)C(C)C)[C@@H](Cc1ccccc1)C(N)=O (H-DSFV[βAla]-X7)	1	–
CC(C)C[C@@H](CN[C@@H](Cc1ccccc1)C(N)=O)NC(=O)CCNC(=O)[C@@H](NC(=O)[C@H](Cc1ccccc1)NC(=O)[C@H](CO)NC(=O)[C@@H](N)CC(=O)O)C(C)C (H-DSFV[βAla]-{Leuψ(CH2NH)PheNH2})	10	–
CC(C)C[C@H](NC(=O)[C@H](CC(C)C)NC(=O)CNC(=O)[C@@H](NC(=O)[C@H](Cc1ccccc1)NC[C@H](CO)NC(=O)[C@@H](N)CC(=O)O)C(C)C)C(N)=O (H-[X3]VGLL-NH2)	> 10000	–
CC(C)C[C@H](NC(=O)[C@H](CC(C)C)NC(=O)CNC(=O)[C@@H](NC(=O)[C@H](Cc1ccccc1)NC(=O)[C@H](CO)NCCCC(=O)O)C(C)C)C(N)=O (H-[X5]FVGLL-NH2)	1650	–
CSCC[C@H](NC(=O)[C@H](CC(C)C)NC(=O)CNC(=O)[C@@H](NC(=O)[C@H](Cc1ccccc1)NC(=O)[C@H](CO)NC(=O)[C@H](CC(=O)O)NC(=O)[C@@H](NC(=O)[C@H](CCCCN)NC(=O)[C@@H](N)Cc1cnc[nH]1)[C@@H](C)O)C(C)C)C(N)=O [NEUROKININ A]	1	–
CSCC[C@H](NC(=O)[C@H](CC(C)C)NC(=O)CNC(=O)[C@H](Cc1ccccc1)NC(=O)[C@H](Cc1ccccc1)NC(=O)[C@H](CCC(N)=O)NC(=O)[C@H](CCC(N)=O)NC(=O)[C@@H]1CCCN1C(=O)[C@H](CCCCN)NC(=O)[C@@H]1CCCN1C(=O)[C@@H](N)CCCN=C(N)N)C(N)=O [SUBSTANCE P]	148	–
